Results gathered from unrelated publications.
Lines come from different studies, so protocols differ.
Target: Serine/threonine-protein kinase/endoribonuclease IRE1 (ERN1, Homo sapiens, UniProt O75460)

Structure (SMILES)	effect on	method	tested at	remaining binding [%]
CC1CCCN1c1nccc(-c2cnn3ncccc23)n1 (stereo not drawn)	binding		1 µM	100
CCCOc1ccc([C@H]2[C@H](C(=O)O)[C@@H](c3ccc4c(c3)OCO4)CN2CC(=O)Nc2c(CC)cccc2CC)cc1	cell-free assay	competition with immobilised ligand	1 µM	86
COc1ncc2cc3ccccc3nc2c1C#N	cell-free assay	competition with immobilised ligand	5 µM	93
CCOCCn1cc(C(=O)Nc2ccc(-n3nc(-c4cccnc4)cc3C(F)(F)F)cn2)ccc1=O	cell-free assay	competition with immobilised ligand	1 µM	87
O=C(c1ccc(Nc2ncc(Cl)c(-c3ccc(Cl)s3)n2)cc1)N1CCC(N2CCCC2)CC1	binding	competition with immobilised ligand	1 µM	35
COc1ccnn2ncc(-c3ccnc(N(C)C)n3)c12	binding		1 µM	100
O=C(NCC1CCOCC1)c1n[nH]cc1NC(=O)c1c(F)cccc1F	binding	competition with immobilised ligand	1 µM	65
O=C(NCCCN1CCOCC1)c1ccc(Nc2nccc(-c3cc4ccccc4s3)n2)cc1	binding	competition with immobilised ligand	1 µM	52
C[C@@H]1CCN(c2nccc(-c3cnn4ncccc34)n2)C1	binding		1 µM	100
O=C(NCc1ncc(C(F)(F)F)cc1Cl)c1ccc2c(c1)C1(CCS(=O)(=O)CC1)[C@@H](C1CC1)N2S(=O)(=O)c1ccc(F)cc1	cell-free assay	competition with immobilised ligand	1 µM	65
CN(CCCC(F)(F)F)c1nccc(-c2cnn3ncccc23)n1	binding		1 µM	97
CN1CCN(c2cnc3c(C4CCN(C(=O)c5ccc(OC(F)(F)F)cc5N)CC4)ncnc3c2)CC1	cell-free assay	competition with immobilised ligand	1 µM	99
CNC(=O)[C@@H]1CC[C@@H](n2c(-c3ccc4cnccc4c3)nc3ccc(C(=O)NCc4cccc(C(N)=O)c4)cc32)C1	binding	competition with immobilised ligand	1 µM	97
O=C(c1ccc(Nc2ncc(Cl)c(-c3cc4ccccc4s3)n2)cc1)N1CCC(N2CCCC2)CC1	binding	competition with immobilised ligand	1 µM	37
CCN1CCN(Cc2ccc(C(=O)Nc3ccc(C)c(Oc4ccc5c(c4)CC(=O)N5)c3)cc2C(F)(F)F)CC1	binding	competition with immobilised ligand	1 µM	100
c1cncc(-c2cccc(Nc3nccc(NC4CCCCC4)n3)c2)c1	binding	competition with immobilised ligand	10 µM	44
N[C@H]1CCN(c2nccc(-c3cnn4ncccc34)n2)C1	binding		1 µM	98
COc1cccc(CNC(=O)c2nc3scc(COCc4ccc(C(=O)O)cc4)c3c(=O)[nH]2)c1	cell-free assay	competition with immobilised ligand	1 µM	89.7
CN(c1nccc(-c2cnn3ncccc23)n1)C1CC1	binding		1 µM	100
O=C(O)[C@@H]1[C@@H](Cn2nnc3ccccc3c2=O)CC[C@H]1C(=O)c1ccc(OCCC2CCOCC2)cc1	cell-free assay	competition with immobilised ligand	1 µM	88
COc1cnc(Nc2cccc(S(N)(=O)=O)c2)nc1N1CCN(c2ccccc2)CC1	binding	competition with immobilised ligand	1 µM	73
